Results taken from ChEMBL document CHEMBL2163200, “Synthesis, biological evaluation, and structure-activity relationships of novel substituted N-phenyl ureidobenzenesulfonate derivatives blocking cell cycle progression in S-phase and inducing DNA double-strand breaks” (J Med Chem, 2012).
Active and inactive are the calls of the source. The calls are words filed in the database; no cut-off is given here.

How the values were obtained:
HT-29 = test: Cytotoxicity against human HT-29 cells after 48 hrs by SRB assay; format: functional, cell-based; settings: HT-29, 48 h
Method in brief: (§1)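 NCI sulforhodamine B protocol. Cells were grown in high-glucose DMEM with 5% FBS and seeded per well at 4 × 10^3 (HT-29), 3.5 × 10^3 (M21) or 3 × 10^3 (MCF-7), then allowed 24 h to attach. Serial dilutions from 200 μM to 780 nM final were applied in DMSO <0.5% for 48 h. Cells were fixed with cold TCA (10% final) and stained with SRB, with absorbance read at 530–568 nm. Growth inhibition was computed against day-0 plates, giving the 50% inhibitory concentration. At least two experiments in triplicate, CV <10%.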

Jurkat [1] = test: Cell cycle arrest in human Jurkat E6-1 cells assessed as accumulation at G0/G1 phase at 9.3 uM after 24 hrs by FACS flow cytometry; format: functional
Method in brief: (§2)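 Jurkat E6 cells cultured in RPMI 1640 with 10% FBS at 37 °C, 5% CO2. Compounds serially diluted in medium, starting 50% above the M21 IC50. 4.0 × 10^5 cells were exposed for 24 h. Cells were washed with PBS, chicken red blood cells added as internal standard, and fixed in ice-cold EtOH. After 1 h on ice in PBS with 1 μg/mL DAPI, phase distribution was read by flow cytometry. DMSO-treated cells served as control.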

M21 [2] = test: Induction of DNA damage response in human M21 cells assessed as phosphorylation of H2AX into gammaH2AX at IC50 after 24 hrs by DAPI staining-based immunofluorescence assay; format: functional, cell-based
Method in brief: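 M21 cells (1 × 10^5) on fibronectin-coated coverslips, grown 24 h, then exposed to agent for 24 h at 37 °C; 0.5% DMSO control. Fixed with 3.7% formaldehyde and permeabilized with 0.1% saponin/3% BSA. Probed with mouse anti-H2AX pS139 antibody for 2 h at room temperature. Nuclei counterstained with DAPI; nuclear γH2AX foci viewed by epifluorescence microscopy.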

M21 [3] = test: Cytotoxicity against human M21 cells after 48 hrs by SRB assay; format: functional, cell-based; settings: M21, 48 h; method in brief: as §1
MCF7 = test: Cytotoxicity against human MCF7 cells after 48 hrs by SRB assay; format: functional, cell-based; settings: MCF7, 48 h; method in brief: as §1
Jurkat [4] = test: Cell cycle arrest in human Jurkat E6-1 cells assessed as accumulation at S phase at 9.3 uM after 24 hrs by FACS flow cytometry; format: functional
Method in brief: (§3)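 Jurkat E6 T-lymphoblasts in RPMI 1640 with 10% FBS, 37 °C, 5% CO2. […] Chicken red blood cells were added as internal standard. Cells were fixed in ice-cold EtOH and stained with 1 μg/mL DAPI on ice for 1 h before flow cytometry of phase distribution. Vehicle control was 0.5% DMSO.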

Jurkat [5] = test: Cell cycle arrest in human Jurkat E6-1 cells assessed as accumulation at G2/M phase at 9.3 uM after 24 hrs by FACS flow cytometry; format: functional
Method in brief: (§4)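 Jurkat E6 cells grown in RPMI 1640 with 10% FBS at 37 °C, 5% CO2. Compounds were serially diluted in medium starting 50% above the M21 IC50. 4.0 × 10^5 cells were exposed for 24 h, then washed and spiked with chicken red blood cells as internal standard. Cells were fixed in ice-cold ethanol, stained with 1 μg/mL DAPI on ice for 1 h, and phase distribution was read by flow cytometry. The control was 0.5% DMSO.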

HT-1080 [6] = test: Antitumor activity against human HT1080 cells xenografted in chicken chorioallantoic membrane assessed as inhibition of tumor growth at 30 ug per egg, iv administered on day 11 measured on day 17 by CAM assay; format: functional
Method in brief: (§5)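 HT-1080 fibrosarcoma cells (3.5 × 105/egg) were applied onto freshly exposed CAM of fertilized chicken eggs. On day 11, drug from a DMSO stock was diluted in Cremophor EL/99% ethanol/PBS (1/1/14 v/v) and 100 μL was injected into a vein under the CAM. Groups of 10–12 eggs were kept to day 17, embryos were euthanized at 4 °C for ≥4 h, and tumor wet weight was recorded.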

Jurkat [7] = test: Cell cycle arrest in human Jurkat E6-1 cells assessed as accumulation at G0/G1 phase at 1.2 uM after 24 hrs by FACS flow cytometry; format: functional; method in brief: as §2
Jurkat [8] = test: Cell cycle arrest in human Jurkat E6-1 cells assessed as accumulation at G2/M phase at 1.2 uM after 24 hrs by FACS flow cytometry; format: functional; method in brief: as §2
[9] = Toxicity in fertilized chicken embryo assessed as mortality rate at 10 ug per egg, iv administered on day 11 measured on day 17 CAM assay; format: organism-based, Gallus gallus; settings: in vivo, read-out: Activity
Method in brief: (§6)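 Fertilized chicken eggs grafted on the CAM with HT-1080 cells (3.5 × 105/egg) received a 100 μL intravenous injection under the CAM on day 11. The drug was diluted in Cremophor EL/99% ethanol/PBS (1/1/14 v/v). Groups held 10–12 eggs and were incubated until day 17, when dead embryos and signs of toxicity were counted per group.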

HT-1080 [10] = test: Antitumor activity against human HT1080 cells xenografted in chicken chorioallantoic membrane assessed as inhibition of tumor growth at 10 ug per egg, iv administered on day 11 measured on day 17 by CAM assay; format: functional; method in brief: as §5
Jurkat [11] = test: Cell cycle arrest in human Jurkat E6-1 cells assessed as accumulation at S phase at 1.2 uM after 24 hrs by FACS flow cytometry; format: functional; method in brief: as §4
Jurkat [12] = test: Cell cycle arrest in human Jurkat E6-1 cells assessed as accumulation at G2/M phase at 24 uM after 24 hrs by FACS flow cytometry; format: functional; method in brief: as §4
Jurkat [13] = test: Cell cycle arrest in human Jurkat E6-1 cells assessed as accumulation at G0/G1 phase at 24 uM after 24 hrs by FACS flow cytometry; format: functional; method in brief: as §2
Jurkat [14] = test: Cell cycle arrest in human Jurkat E6-1 cells assessed as accumulation at S phase at 24 uM after 24 hrs by FACS flow cytometry; format: functional; method in brief: as §4
Jurkat [15] = test: Cell cycle arrest in human Jurkat E6-1 cells assessed as accumulation at S phase at 1.7 uM after 24 hrs by FACS flow cytometry; format: functional; method in brief: as §4
Jurkat [16] = test: Cell cycle arrest in human Jurkat E6-1 cells assessed as accumulation at G2/M phase at 1.7 uM after 24 hrs by FACS flow cytometry; format: functional; method in brief: as §2
Jurkat [17] = test: Cell cycle arrest in human Jurkat E6-1 cells assessed as accumulation at G0/G1 phase at 1.7 uM after 24 hrs by FACS flow cytometry; format: functional; method in brief: as §2
Jurkat [18] = test: Cell cycle arrest in human Jurkat E6-1 cells assessed as accumulation at G0/G1 phase at 6.6 uM after 24 hrs by FACS flow cytometry; format: functional; method in brief: as §2
Jurkat [19] = test: Cell cycle arrest in human Jurkat E6-1 cells assessed as accumulation at G2/M phase at 6.6 uM after 24 hrs by FACS flow cytometry; format: functional; method in brief: as §4
Jurkat [20] = test: Cell cycle arrest in human Jurkat E6-1 cells assessed as accumulation at S phase at 6.6 uM after 24 hrs by FACS flow cytometry; format: functional; method in brief: as §3
Jurkat [21] = test: Cell cycle arrest in human Jurkat E6-1 cells assessed as accumulation at G2/M phase at 0.84 uM after 24 hrs by FACS flow cytometry; format: functional; method in brief: as §2
[22] = Toxicity in fertilized chicken embryo assessed as mortality rate at 30 ug per egg, iv administered on day 11 measured on day 17 by CAM assay; format: organism-based, Gallus gallus; settings: in vivo, read-out: Activity; method in brief: as §6
Jurkat [23] = test: Cell cycle arrest in human Jurkat E6-1 cells assessed as accumulation at G0/G1 phase at 0.84 uM after 24 hrs by FACS flow cytometry; format: functional; method in brief: as §2
Jurkat [24] = test: Cell cycle arrest in human Jurkat E6-1 cells assessed as accumulation at S phase at 0.84 uM after 24 hrs by FACS flow cytometry; format: functional; method in brief: as §4

SMILES	IC50 (HT-29) [µM]	Activity (M21 [2])	IC50 (M21 [3]) [µM]	IC50 (MCF7) [µM]	TGI (HT-1080 [6]) [%]	other results
CCc1ccccc1OS(=O)(=O)c1ccc(NC(=O)NCCCl)cc1	17	Active	13	19	49	Activity (Jurkat [1]): 6%; Activity (Jurkat [4]): 77%; Activity (Jurkat [5]): 17%
Cc1ccccc1OS(=O)(=O)c1ccc(NC(=O)NCCCl)cc1	4.7	Active	2.8	4.8	–	Activity (Jurkat [7]): 22%; Activity (Jurkat [8]): 7%; mortality at 6 days [9]: 15%; TGI (HT-1080 [10]): 60%; Activity (Jurkat [11]): 71%
Cc1ccccc1OS(=O)(=O)c1cccc(NC(=O)NCCCl)c1	33	–	40	–	–	Activity (Jurkat [12]): 11%; Activity (Jurkat [13]): 45%; Activity (Jurkat [14]): 44%
CCCc1ccccc1OS(=O)(=O)c1ccc(NC(=O)NCCCl)cc1	2.5	Active	2.1	3.6	49	Activity (Jurkat [15]): 73%; Activity (Jurkat [16]): 11%; Activity (Jurkat [17]): 16%
CCCc1ccccc1OS(=O)(=O)c1ccc(NC(=O)NCCCCl)cc1	–	Active	13	15	–	Activity (Jurkat [18]): 25%; Activity (Jurkat [19]): 8%; Activity (Jurkat [20]): 67%
O=C(NCCCl)Nc1ccc(S(=O)(=O)Oc2ccc(O)cc2)cc1	1.5	–	1.2	1.3	69	Activity (Jurkat [21]): 20%; mortality at 6 days [22]: 15%; Activity (Jurkat [23]): 27%; Activity (Jurkat [24]): 53%
